The list is not random: actives were taken first. Their share in the collection is about 1.9%.
UHRF1 MBD2 ctr – human UHRF1 methylated DNA binding inhibitors; 370,000 tested, 0.75% active; UHRF1 binding to methylated oligo, TR-FRET; AID 687016; Q96T88; inhibition, % at 4.4 µM; in the data active = inhibition above about 21%;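 also: UHRF1 SRA domain binding a hemimethylated CpG hairpin DNA probe; 0% = median of test compound wells and 100% = reference inhibitor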
Target sequence (Q96T88 whole entry, looked up, the tested form may be a part): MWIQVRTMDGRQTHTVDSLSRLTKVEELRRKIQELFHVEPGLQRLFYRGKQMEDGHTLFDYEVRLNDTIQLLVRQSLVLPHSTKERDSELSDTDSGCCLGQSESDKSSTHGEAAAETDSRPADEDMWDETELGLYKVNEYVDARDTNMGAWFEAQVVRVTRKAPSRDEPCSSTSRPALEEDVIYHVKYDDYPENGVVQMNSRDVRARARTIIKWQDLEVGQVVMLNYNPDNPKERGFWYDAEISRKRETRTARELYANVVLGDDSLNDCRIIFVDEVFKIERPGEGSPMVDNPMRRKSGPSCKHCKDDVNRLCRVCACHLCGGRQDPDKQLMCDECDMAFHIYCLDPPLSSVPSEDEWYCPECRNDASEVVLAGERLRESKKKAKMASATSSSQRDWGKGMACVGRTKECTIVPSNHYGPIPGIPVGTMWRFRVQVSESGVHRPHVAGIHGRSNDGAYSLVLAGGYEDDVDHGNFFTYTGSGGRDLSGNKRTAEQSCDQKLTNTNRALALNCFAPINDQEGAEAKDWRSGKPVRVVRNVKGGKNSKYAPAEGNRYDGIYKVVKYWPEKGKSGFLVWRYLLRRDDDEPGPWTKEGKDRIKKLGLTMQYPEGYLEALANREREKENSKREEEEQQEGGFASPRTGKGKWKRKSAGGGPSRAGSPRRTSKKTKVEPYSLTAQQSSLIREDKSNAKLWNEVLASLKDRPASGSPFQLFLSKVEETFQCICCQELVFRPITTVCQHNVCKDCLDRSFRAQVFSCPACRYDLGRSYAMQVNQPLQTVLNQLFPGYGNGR
MBD2 DNA inh – blocks human MBD2 binding to methylated DNA | 370,000 tested, 0.31% active | TR-FRET, MBD2 binding to methylated oligonucleotide | Q9UBB5 | AID 686964 | inhibition, % at 4.4 µM; in the data active = inhibition above about 13%
TDP2 inh – TDP2 (human) inhibition, absorbance primary screen; recombinant TDP2, T5PNP hydrolysis, p-nitrophenol absorbance 415 nm; inhibition, % at 12.8 µM; 370,000 tested, 0.34% active;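 active = inhibition above the mean of all tested compounds plus 3 SD, set per campaign, cut at about 25% in these data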;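 also: 0% = DMSO with enzyme and 100% = buffer with substrate but no TDP2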
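Assay system: recombinant human TDP2 / Reagent: T5PNP substrate at 5 mM, a TopII-DNA adduct mimic / Measured by: epi absorbance from released p-nitrophenol / Evaluation: % inhibition relative to enzyme-containing and enzyme-free wells / Control set: enzyme-free and DMSO wells / Replicates: each compound tested once, singlicate / Schedule: enzyme reaction with compound for 2 h at 37 °C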
LEDGF integ inh – blocks HIV-1 LEDGF/p75-dependent DNA integration | TR-FRET IN-LEDGF/p75 DNA integration, Eu/Cy5 | inhibition, % at 3.7 µM | 370,000 tested, 0.64% active | AID 743269;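 active = inhibition above the screen-wide mean plus 3 SD, cut at about 13% in these data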;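 also: signal is the Cy5 over europium emission ratio at 671 and 618 nm; 0% = plate median of compound wells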
Casp6 inh – inhibitors of human caspase-6. purified caspase-6, Z-VEID-R110 cleavage fluorescence. P55212. inhibition, % at 12.5 µM. 350,000 tested, 0.53% active. AID 686996;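 active = mean inhibition across replicates at least about 35%, with every replicate also reaching that limit, limit read from the data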;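 also: 0% = median of neutral control wells and 100% = no fluorescence left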
NSD2 HMT inh – inhibitors of human histone methyltransferase NSD2; NSD2 peptide methylation, AlphaScreen, 120 min; 310,000 tested, 0.54% active; inhibition, % at 12.5 µM; in the data active = inhibition above about 50%
An asterisk follows results filed as active; / = no result given.

SMILES | UHRF1 MBD2 ctr | MBD2 DNA inh | TDP2 inh | LEDGF integ inh | Casp6 inh | NSD2 HMT inh
O=C(N/N=C/c1cccc(O)c1)c1ccccc1O | 6.1 | -1.2 | -17.6 | -4.7 | 48.7* | -0.8
CCOC(=O)c1c2c(n(C)c1C)C(=O)C(=O)c1ccc(Br)cc1-2 | -0.4 | 4.5 | -3.5 | 7.0 | / | /
C[C@@H](NC(=O)C[C@@H]1CC[C@H](NC(=O)C2CCOCC2)[C@H](CO)O1)c1ccccc1 | / | / | / | / | -2.2 | /
O=C(O)c1ccc(N2C(=O)CC(N3CCN(c4cccc(C(F)(F)F)c4)CC3)C2=O)cc1 (stereo not drawn) | 3.5 | 0.9 | -18.4 | -3.4 | 90.2* | 4.1
COc1cc2c(cc1OC)/C(=C/C(=O)c1ccc(F)cc1)NCC2 | 0.1 | -2.0 | -4.3 | 3.3 | 44.3* | 10.8
COc1ccccc1C#Cc1ccc2c(c1)O[C@@H](CN(C)C)[C@@H](C)CN([C@@H](C)CO)S2(=O)=O | / | / | / | / | 48.4* | /
O=c1[nH][nH]c2c([N+](=O)[O-])ccc(F)c12 | -8.2 | -19.6 | 2.4 | 3.5 | 66.1* | 22.2
C=C(C)c1cccc(C(C)(C)NC(=O)N2CCN(CC)CC2)c1 | 0.6 | -4.0 | 3.7 | -1.5 | / | 4.9
CCCC(=O)Nc1ccc2c(c1)C(=O)N(C)C[C@@H](OC)[C@H](C)CN(S(=O)(=O)c1cn(C)cn1)[C@@H](C)CO2 | / | / | / | / | 2.1 | /
Cc1nnc(SCC(=O)NCc2ccccc2Cl)[nH]c1=O | 20.9* | 2.7 | 2.1 | 1.2 | 2.9 | -3.9
CN1CCN(C(=O)C[C@@H]2CC[C@@H]3[C@H](COc4ccc(NC(=O)C5CCC5)cc4C(=O)N3C)O2)CC1 | / | / | / | / | -4.0 | /
CS(=O)(=O)Nc1ccc2c(c1)[C@@H]1C[C@@H](CC(=O)O)O[C@@H](CO)[C@@H]1O2 | / | / | / | / | -0.1 | /
Cn1cc(C(CC(=O)O)C(=O)O)c2ccccc21 (stereo not drawn) | 1.4 | -0.6 | 0.0 | 2.1 | 42.6* | 17.1
O=C(O)c1ccc(S(=O)(=O)/N=C2\C=C(Nc3ccccc3F)C(=O)c3ccccc32)cc1 | 7.4 | -11.0 | 89.1* | 59.7* | 99.4* | 119.8*
O=C(N/N=C/c1ccc(F)cc1)c1ccccc1 | 27.1* | -3.7 | 3.1 | -5.1 | -1.9 | -2.0
Cc1ccc(S(=O)(=O)Nc2ccc3c(c2)C(=O)N([C@@H](C)CO)C[C@@H](C)[C@H](CN(C)C(=O)NC2CCCCC2)OCCCC[C@@H](C)O3)cc1 | / | / | / | / | 1.3 | /
CCCCN1C(=O)N(C)C2NC(=O)NC21 (stereo not drawn) | -2.2 | 3.1 | -6.3 | -2.7 | / | 6.9
COc1ccc2cc(C(c3nnnn3C3CCCC3)N3CCc4ccccc4C3)c(=O)[nH]c2c1 (stereo not drawn) | -6.8 | -6.9 | -2.5 | 0.1 | 46.7* | 0.3
CCO/C=C1/C(=O)N(c2ccc(OC)cc2)C(=O)c2ccccc21 | -2.5 | 0.2 | -15.7 | 4.1 | 8.6 | 5.4
Cc1cc(N)n(-c2ccc(Oc3ccccc3)c(S(=O)(=O)O)c2)n1 | 6.5 | -4.7 | 5.1 | -0.9 | 38.0* | 37.8
Nc1ccc(C(=O)Nc2ccc3c(O)cc(S(=O)(=O)O)cc3c2)cc1 | 1.7 | 0.2 | -0.8 | 5.5 | 83.6* | 7.9
O=C(NCC[C@H]1CC[C@@H](NS(=O)(=O)c2cccc(F)c2)[C@@H](CO)O1)C1CCCC1 | / | / | / | / | -0.9 | /
O=C(O)CCCCN1C(=O)/C(=C\c2ccc(OCc3ccccc3)c(OCc3ccccc3)c2)SC1=S | 3.1 | -1.8 | -7.8 | -4.4 | 71.8* | 6.1
CCCn1nc(NC(=O)C(C)(C)C)c2cc3cc(OC)ccc3nc21 | -0.1 | 4.6 | 1.3 | -3.8 | 0.8 | -5.2
CCn1c(COc2ccc(=O)n(-c3ccccc3)n2)nnc1SCc1cccc(OC)c1 | 0.1 | 1.4 | 7.8 | -0.3 | / | -0.6
SMILES | UHRF1 MBD2 ctr | MBD2 DNA inh | TDP2 inh | LEDGF integ inh | Casp6 inh | NSD2 HMT inh
CCC(=O)Nc1nc2ccccc2n1Cc1ccccc1 | -1.8 | 2.4 | 6.9 | 6.4 | / | -0.5
CCc1cc(SC#N)cc(C)c1NC(=O)CCl | 2.4 | -1.2 | -9.6 | -12.7 | 11.2 | -13.7
O=C(NC(CO)(CO)CO)c1coc(=O)c(Br)c1 | 7.1 | 3.8 | -0.2 | 1.1 | / | -1.4
CC(NC(=S)NC1CCCCC1)c1ccc(C(C)(C)C)cc1 (stereo not drawn) | 1.2 | 6.6 | -1.2 | 1.5 | 41.7* | 4.6
CC(=O)Nc1ccc(S(=O)(=O)NC2=C(N3CCN(Cc4ccccc4)CC3)C(=O)c3ccccc3C2=O)cc1 | -12.8 | -9.1 | 12.8 | 6.6 | 29.6 | 23.5
COc1ccc(CN2CCC(Oc3cc(C(=O)NC4CC4)ccc3OC)CC2)c(O)c1 | 3.6 | -4.7 | 0.3 | 0.9 | 0.4 | -4.5
C[C@H](CO)N1C[C@H](C)[C@@H](CN(C)Cc2ccc(Cl)c(Cl)c2)Oc2ccc(NS(=O)(=O)c3cn(C)cn3)cc2C1=O | / | / | / | / | 6.6 | /
COCC(=O)Nc1ccc2c(c1)OC[C@@H](C)N(C(=O)Cc1cccnc1)C[C@H](C)[C@@H](OC)CN(C)C2=O | / | / | / | / | 1.8 | /
COc1ccccc1CN(C)C(=O)CN1CCN(CC(=O)Nc2ccccc2Cl)CC1 | -3.1 | -4.1 | 0.6 | -2.5 | 36.5* | 1.4
C[C@H]1CN([C@@H](C)CO)C(=O)c2cc(/C=C/c3ccccc3)cnc2O[C@@H]1CN(C)C(=O)c1cnccn1 | / | / | / | / | 0.7 | /
O=C(c1ccc2nc(-c3ccco3)c(-c3ccco3)nc2c1)N1CCN(c2ncccn2)CC1 | 11.9 | 4.0 | 11.3 | 34.0* | / | /
C=C(C)c1cccc(C(C)(C)NC(=O)N2CCCCC2CC)c1 (stereo not drawn) | 22.4* | 6.6 | 7.2 | 3.0 | / | 3.0
COc1ccc(S(=O)(=O)Nc2ccc3c(c2)C(=O)N([C@@H](C)CO)C[C@@H](C)[C@H](CN(C)C(=O)CCCN(C)C)OCCCC[C@H](C)O3)cc1 | 29.0* | -4.5 | -1.3 | -1.9 | -23.9 | /
CC(C)(C)c1ccc(-c2noc(-c3ccc4c(c3)CCO4)n2)cc1 | 24.5* | 0.4 | 11.0 | 0.2 | -2.6 | -0.2
COc1ccc(C(=O)NC2CC2)cc1OC1CCN(Cc2ccc(F)cc2Cl)CC1 | 29.3* | 9.5 | 6.8 | 8.7 | -1.5 | 1.6
C[C@H]1CN([C@@H](C)CO)C(=O)c2cccc(NS(=O)(=O)c3cn(C)cn3)c2O[C@@H]1CN(C)C | / | / | / | / | -2.5 | /
COc1ccccc1S(=O)(=O)N1CC[C@@H]2[C@H](CO)Nc3ccc(-c4ccc(F)cc4)cc3[C@@H]21 | / | / | / | / | -1.6 | /
C[C@@H]1CN([C@@H](C)CO)C(=O)c2cccc(NS(=O)(=O)c3ccc(Cl)cc3)c2O[C@H]1CN(C)C(=O)Nc1ccc2c(c1)OCO2 | / | / | / | / | 3.3 | /
Cc1cc(NC(=O)c2ccccc2F)nc2c1c(=O)oc1ccccc12 | 22.4* | 1.4 | 0.5 | 0.9 | -3.9 | -1.5
CNC[C@@H]1Oc2ccc(NC(=O)Nc3ccc(OC)cc3)cc2C(=O)N([C@H](C)CO)C[C@H]1C | / | / | / | / | 0.2 | /
CO[C@@H]1CN(C)C(=O)c2cc(NC(=O)C3CCCC3)ccc2OC[C@H](C)N(CCC(F)(F)F)C[C@H]1C | / | / | / | / | 4.6 | /

From PubChem BioAssay
